Entries after “also recorded” stand apart in the source; their conditions may differ. Read-outs that look alike come from different tables or passages of the source.
Experiments:
purified iNicSnFR3a [1] = test: Fluorescence dose–response relations of purified iNicSnFR3a; assay type: biochemical; conditions: for sensitivity of iNicSnFR3a and iNicSnFR3b to other α4β2 agonists: unpublished data; for ΔFmax/F0: excitation 485 nm, 3× PBS, 25°C
[2] = tested on: T. sp X513 OpuBC homologue; test: Isothermal titration calorimetry with purified PBPs; assay type: binding, Thermoanaerobacter sp X513
[3] = tested on: iNicSnFR3a_PM expressed in HeLa cells; test: Time-resolved fluorescence, iNicSnFR3a_PM in transfected HeLa cells; assay type: cell-based, human; conditions: Fig. 5 E; normalized to nicotine (100 µM)
[4] = tested on: iNicSnFR3a_ER expressed in HeLa cells; test: Time-resolved fluorescence, iNicSnFR3a_ER in transfected HeLa cells; assay type: cell-based, human; conditions: Fig. 5 E; normalized to nicotine (100 µM)
[5] = cited from earlier work; for pKa: no reference printed; for logD7.4: ref Smith et al., 2012
purified iNicSnFR3a [6] = test: Isothermal titration calorimetry with purified iNicSnFR3a; assay type: binding; conditions: PBS, 25°C
Outline: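 Calorimetric titration: 100 µM protein in the cell titrated with 1 mM test ligand in PBS at 25°C. Binding isotherm yields equilibrium dissociation constant and stoichiometry (moles ligand per mole protein).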

[7] = tested on: iNicSnFR3 biosensors targeted to the ER; assay type: cell-based
[8] = cited from earlier work
[9] = tested on: iNicSnFR3a_ER in human dopaminergic neurons
[10] = tested on: AAV_iNicSnFR3b_ER in cultured mouse hippocampal neurons
[11] = tested on: _ER constructs in HeLa cells and hippocampal neurons; conditions: applied [nicotine] ≤ 5 µM; mean ± SEM, n = 8 cells
iNicSnFR3a = test: Stopped-flow kinetics of ligand binding to iNicSnFR3a
[12] = tested on: iNiSnFR3a_Y357A_PM in HeLa cells; conditions: concentrations ≤300 µM
[13] = tested on: _PM constructs in HeLa cells and hippocampal neurons; conditions: applied [nicotine] ≤ 5 µM; mean ± SEM, n = 8 cells
iNicSnFR1 = conditions: read-out: apparent nicotine EC50
[14] = tested on: AAV2/1.syn1.iNicSnFR3b_ER in cultured hippocampal neurons; test: Time-resolved fluorescence, iNicSnFR3b_ER in cultured hippocampal neurons; assay type: cell-based, mouse; conditions: compared with nicotine responses and with varenicline responses on the PM
[15] = tested on: iNicSnFR3a and iNicSnFR3b in HeLa cells and neurons; assay type: cell-based
α4β2 nAChRs [16] = conditions: cited from earlier work
α7 nAChRs = conditions: cited from earlier work
α4β2 nAChRs [17] = conditions: ref Turner et al., 2011; Marks et al., 2015; Govind et al., 2017; cited from earlier work
[18] = ref Coe et al., 2005, Mihalak et al., 2006

## c1cncc(OC[C@@H]2CCN2)c1 [A-85380]
Purified iNicSnFR3a [1]
  sensitivity of iNicSnFR3a and iNicSnFR3b to other α4β2 agonists: less sensitive

## CC(=O)OCC[N+](C)(C)C [ACh, acetylcholine]
[2]
  binding to the purified protein: bind to this protein
[3]
  fluorescence increases: comparable fluorescence increases
[4]
  fluorescence increases: only nicotine evoked fluorescence increases

## C[N+](C)(C)CC(=O)O [betaine]
[2]
  binding to the purified protein: bind to this protein

## C[N+](C)(C)CCO [choline]
[2]
  binding to the purified protein: bind to this protein
Purified iNicSnFR3a [1]; Fig. 2 C
  EC50 for choline relative to nicotine: more than fourfold greater

## CN1C(=O)CC[C@H]1c1cccnc1 [cotinine]
Purified iNicSnFR3a [1]; Fig. 2 C
  ΔF: near-zero ΔF values

## O=c1cccc2n1C[C@@H]1CNC[C@H]2C1 [cytisine]
Purified iNicSnFR3a [1]
  sensitivity of iNicSnFR3a and iNicSnFR3b to other α4β2 agonists: less sensitive

## c1cnc2c(c1)O[C@H]1CCN3CC[C@@]1(C2)C3 [dianicline]
Purified iNicSnFR3a [1]
  sensitivity of iNicSnFR3a and iNicSnFR3b to other α4β2 agonists: less sensitive

## CN1CCC[C@H]1c1cccnc1 [nicotine, (—)–Nicotine]
[5]
  pKa: 7.5–8
  logD7.4: −0.04
[5]; listed as Nicotine
  pKa: 7.5–8.1
[3]
  fluorescence increases: comparable fluorescence increases
Purified iNicSnFR3a [6]
  Kd: 10 ± 2.5 µM
[7]
  [nicotine] in the ER versus the extracellular value: within twofold; also recorded: less than twofold
  time for nicotine to leave the ER after removal from the extracellular solution: ≤ 10 s
[4]
  fluorescence increases: only nicotine evoked fluorescence increases
[8]; in humans, ref Benowitz et al., 1991
  half-time of metabolism: ~20 min
[8]; ref Benowitz et al., 1991, Rollema et al., 2010
  peak [nicotine] in the plasma and brain of a smoker: ~1 µM
[9]
  maximum ΔF/F0: 3–4
[9]; [nicotine] ≤ 5 µM, Fig. 6 F inset
  slope [ΔF/F0]/[nicotine]: 0.087 µM⁻¹
[9]; read-out: [nicotine] giving half-ΔFmax/F0
  EC50: ~20 µM
[10]
  diffusion constant: ~1 µm^2/ms
[10]; cell in ROI 3, ∼150 µm from the pipette tip
  time scale of complete response: ~10 s
[10]; cell within 10 µm of the pipette tip
  time of fluorescence increase: < 1 s
[11]
  [ΔF/F0]/[nicotine]: 0.075 ± 0.019 µM⁻¹
iNicSnFR3a; 25°C, PBS
  koff-ext (extrapolation to zero [nicotine]): 2.0 s⁻¹
iNicSnFR3a; read-out: equilibrium-binding constant Kd = koff/kon, stopped-flow
  Kd: 29 µM
[12]
  nicotine-induced ΔF: no detectable nicotine-induced ΔF
[13]
  [ΔF/F0]/[nicotine]: 0.063 ± 0.13 µM⁻¹
iNicSnFR1
  EC50: 250 µM
Purified iNicSnFR3a [1]; Fig. 3 I
  decrease in EC50 as the pH is increased from 6.0 to 9.0: ~20 fold
Purified iNicSnFR3a [1]; pH 6.0 to 9.0, Fig. 3 I
  EC50 for nicotine relative to EC50 for N’MeNic: 1.25- to 2 fold
Purified iNicSnFR3a [1]; pH 7.5
  ΔFmax/F0: 14.5
Purified iNicSnFR3a [1]; pH 9.0
  ΔFmax/F0: 3.5

## c1cnc2cc3c(cc2n1)[C@@H]1CNC[C@H]3C1 [varenicline]
[14]
  growth and decay phases of the ER varenicline-induced fluorescence: clearly slower
[5]
  pKa: 9.5–10
  logD7.4: −1.27
Purified iNicSnFR3a [6]
  Kd: 3.5 µM
[7]; clinically relevant sub-µM concentrations
  time for varenicline to leave the ER after leaving the external solution: at most 60 s
[15]
  EC50: 1 to 4 µM
[8]; human plasma, ref Faessel et al., 2006
  half-life: ~24 h
α4β2 nAChRs [16]; no reference printed
  agonist type: partial agonist
α4β2 nAChRs [16]; [18]
  potency relative to ACh: more potent than ACh
iNicSnFR3a; stopped-flow
  inferred Kd relative to nicotine: approximately threefold less
α7 nAChRs; no reference printed
  agonist type: full agonist
α7 nAChRs; [18]
  potency relative to ACh: more potent than ACh
α4β2 nAChRs [17]
  effect of exposure on α4β2 nAChRs: up-regulates
Purified iNicSnFR3a [1]
  agonist character for iNicSnFR3 fluorescence: highly potent full agonist
Purified iNicSnFR3a [1]; purified iNicSnFR3a
  varenicline EC50 relative to nicotine: approximately sixfold less

From publication PMC6571994 (The Journal of General Physiology, 2019)
